Source: ChEMBL document CHEMBL4689842, “EUbOPEN Chemogenomics Library wave 1” (2021)
Values joined by “and” are separate entries in the source; they are usually repeats but may differ in a detail not shown here. Identical values can stand only once.

System: Fibroblast
Experiment: Multiplex assay against human fibroblast
Type: toxicity, cell-based
How it was run: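 Cells were classed with CellPathfinder machine-learning gating, first as Hoechst high-intensity objects or normal cells, then (normal cells) as healthy, pyknosed or fragmented nuclei, and finally (pyknosed cells) as mitotic or apoptotic. Staining of live cells at seeding used Hoechst33342, BioTracker Green Microtubule Cytoskeleton Dye, MitoTracker Red and Annexin V Alexa Fluor 680, with imaging on a CQ1 microscope at 37°C and 5% CO2 after compound addition. Tubulin, mitochondrial-mass and membrane-permeability phenotypes are per cents of healthy-nucleus cells.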

[1] = 12 h, 1 µM, compound concentration 1 uM, replicate 1
[2] = 12 h, 1 µM, compound concentration 1 uM, replicate 2
[3] = 12 h, 10 µM, compound concentration 10 uM, replicate 1
[4] = 12 h, 10 µM, compound concentration 10 uM, replicate 2
[5] = 24 h, 1 µM, compound concentration 1 uM, replicate 1
[6] = 24 h, 1 µM, compound concentration 1 uM, replicate 2
[7] = 24 h, 10 µM, compound concentration 10 uM, replicate 1
[8] = 24 h, 10 µM, compound concentration 10 uM, replicate 2
[9] = 48 h, 1 µM, compound concentration 1 uM, replicate 1
[10] = 48 h, 1 µM, compound concentration 1 uM, replicate 2
[11] = 48 h, 10 µM, compound concentration 10 uM, replicate 1
[12] = 48 h, 10 µM, compound concentration 10 uM, replicate 2

CS(=O)(=O)N1CCCC(NC(=O)[C@H](CCC2CCCCC2)NC(=O)c2ccc(CNC(=O)c3cnc4ccccn34)cc2)C1 (some centres undefined) [SR-302]
Population Apoptotic (%) [1]: 63% [middle of 4 runs]
Population Fragmented Nuclei (%) [1]: 16% and 17% and 20%
Population Healthy Nuclei (%) [1]: 42% [middle of 4 runs]
Population Hoechst High Intensity Objects (%) [1]: 15% [middle of 4 runs]
Population Membrane Permeable-Phenotype (%) [1]: 31% and 23%
Population Mitochondria Different-Phenotype (%) [1]: 10% [middle of 4 runs]
Population Mitotic Cells (%) [1]: 42% [middle of 4 runs]
Population Normal (%) [1]: 85% and 84% and 80% and 87%
Population Pyknosed Nuclei (%) [1]: 55% and 40% and 41%
Population Apoptotic (%) [2]: 40% and 33% and 20%
Population Healthy Nuclei (%) [2]: 81% [middle of 4 runs]
Population Membrane Permeable-Phenotype (%) [2]: 0% and 7% and 2%
Population Mitochondria Different-Phenotype (%) [2]: 6% and 7% and 9%
Population Mitotic Cells (%) [2]: 60% and 66% and 80%
Population Normal (%) [2]: 75% and 93% and 83% and 97%
Population Pyknosed Nuclei (%) [2]: 12% [middle of 4 runs]
Total Cell Count [2]: 84 and 98 and 59
Population Apoptotic (%) [3]: 56% [middle of 4 runs]
Population Fragmented Nuclei (%) [3]: 26% [middle of 4 runs]
Population Healthy Nuclei (%) [3]: 20% and 32% and 52%
Population Hoechst High Intensity Objects (%) [3]: 11% and 19% and 9%
Population Membrane Permeable-Phenotype (%) [3]: 20% [middle of 4 runs]
Population Mitotic Cells (%) [3]: 48% [middle of 4 runs]
Population Normal (%) [3]: 88% and 80% and 91%
Population Pyknosed Nuclei (%) [3]: 51% [middle of 4 runs]
Population Tubulin-Different-Phenotype (%) [3]: 86% [middle of 4 runs]
Total Cell Count [3]: 137 [middle of 4 runs]
Population Apoptotic (%) [4]: 71% [middle of 4 runs]
Population Healthy Nuclei (%) [4]: 34% and 80% and 83%
Population Membrane Permeable-Phenotype (%) [4]: 18% and 23% and 11%
Population Normal (%) [4]: 66% and 92% and 93% and 96%
Population Pyknosed Nuclei (%) [4]: 17% and 7% and 9%
Population Tubulin-Different-Phenotype (%) [4]: 91% [middle of 4 runs]
Total Cell Count [4]: 77 [middle of 4 runs]
Population Apoptotic (%) [5]: 72% [middle of 4 runs]
Population Fragmented Nuclei (%) [5]: 25% [middle of 4 runs]
Population Healthy Nuclei (%) [5]: 51% [middle of 4 runs]
Population Hoechst High Intensity Objects (%) [5]: 17% [middle of 4 runs]
Population Mitochondria Different-Phenotype (%) [5]: 7% [middle of 4 runs]
Population Mitotic Cells (%) [5]: 40% [middle of 4 runs]
Population Normal (%) [5]: 85% and 77% and 82% and 83%
Population Pyknosed Nuclei (%) [5]: 28% [middle of 4 runs]
Population Membrane Permeable-Phenotype (%) [6]: 0% and 5% and 1%
Population Mitochondria Different-Phenotype (%) [6]: 6% and 8% and 4%
Population Mitotic Cells (%) [6]: 66% [middle of 4 runs]
Population Normal (%) [6]: 76% and 95%
Total Cell Count [6]: 97 [middle of 4 runs]
Population Apoptotic (%) [7]: 57% [middle of 4 runs]
Population Fragmented Nuclei (%) [7]: 24% [middle of 4 runs]
Population Healthy Nuclei (%) [7]: 37% and 27% and 59%
Population Hoechst High Intensity Objects (%) [7]: 10% [middle of 4 runs]
Population Mitotic Cells (%) [7]: 51% [middle of 4 runs]
Population Normal (%) [7]: 100% and 89% and 80% and 92%
Population Pyknosed Nuclei (%) [7]: 51% [middle of 4 runs]
Population Tubulin-Different-Phenotype (%) [7]: 82% [middle of 4 runs]
Population Apoptotic (%) [8]: 55% [middle of 4 runs]
Population Membrane Permeable-Phenotype (%) [8]: 16% [middle of 4 runs]
Population Mitochondria Different-Phenotype (%) [8]: 75% [middle of 4 runs]
Population Mitotic Cells (%) [8]: 45% [middle of 4 runs]
Population Normal (%) [8]: 62% and 88% and 95% and 94%
Population Pyknosed Nuclei (%) [8]: 24% and 15% and 13%
Population Tubulin-Different-Phenotype (%) [8]: 72% [middle of 4 runs]
Total Cell Count [8]: 88 [middle of 4 runs]
Population Apoptotic (%) [9]: 58% and 70% and 55%
Population Fragmented Nuclei (%) [9]: 42% and 31% and 22%
Population Healthy Nuclei (%) [9]: 40% and 46% and 52%
Population Hoechst High Intensity Objects (%) [9]: 18% and 24% and 20%
Population Membrane Permeable-Phenotype (%) [9]: 14% and 36% and 20%
Population Mitochondria Different-Phenotype (%) [9]: 7% and 13% and 5%
Population Mitotic Cells (%) [9]: 41% and 30% and 44%
Population Normal (%) [9]: 81% and 75% and 79%
Population Pyknosed Nuclei (%) [9]: 17% and 21% and 24%
Population Tubulin-Different-Phenotype (%) [9]: 42% and 59% and 28%
Total Cell Count [9]: 86 and 62 and 93
Population Fragmented Nuclei (%) [10]: 19% and 14% and 23%
Population Healthy Nuclei (%) [10]: 79% and 82% and 72%
Population Hoechst High Intensity Objects (%) [10]: 13% and 8% and 15%
Population Membrane Permeable-Phenotype (%) [10]: 9% and 7%
Population Mitochondria Different-Phenotype (%) [10]: 0% and 4%
Population Normal (%) [10]: 86% and 91% and 84%
Total Cell Count [10]: 105 and 83 and 107
Population Apoptotic (%) [11]: 53% and 87% and 50%
Population Fragmented Nuclei (%) [11]: 31% and 64% and 30%
Population Healthy Nuclei (%) [11]: 47% and 22% and 30%
Population Hoechst High Intensity Objects (%) [11]: 27% and 36% and 28%
Population Mitochondria Different-Phenotype (%) [11]: 33% and 50% and 53%
Population Normal (%) [11]: 72% and 63% and 71%
Population Tubulin-Different-Phenotype (%) [11]: 70% and 64% and 92%
Total Cell Count [11]: 87 and 97 and 118
Population Apoptotic (%) [12]: 66% and 44%
Population Fragmented Nuclei (%) [12]: 35% and 26% and 27%
Population Healthy Nuclei (%) [12]: 60% and 65% and 62%
Population Membrane Permeable-Phenotype (%) [12]: 7% and 5%
Population Mitochondria Different-Phenotype (%) [12]: 37% and 45%
Population Mitotic Cells (%) [12]: 33% and 55%
Population Normal (%) [12]: 98% and 90%
Population Pyknosed Nuclei (%) [12]: 4% and 7% and 10%
Population Tubulin-Different-Phenotype (%) [12]: 91% and 93% and 96%
Total Cell Count [12]: 133 and 139
